Results reported in ChEMBL document CHEMBL4011638, “Semisynthetic Flavone-Derived Antimicrobials with Therapeutic Potential against Methicillin-Resistant Staphylococcus aureus (MRSA)” (J Med Chem, 2017).
Values after ≈ are worked out from the molar mass of the structure shown. Active and inactive are the calls of the source. The calls are words filed in the database; no cut-off is given here.

How the values were obtained:
Staphylococcus aureus [1] = assay: Antibacterial activity against methicillin-resistant Staphylococcus aureus DM 9808R after 24 hrs by broth microdilution method; format: functional
Procedure, shortened: (§1)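 Broth microdilution per CLSI in cation-adjusted Mueller−Hinton broth, in tubes. Compounds dissolved in H2O or DMF, then diluted in PBS to 1000 μg/mL stocks. Serial 2-fold dilutions were made, with final DMF 2.5%. Organisms were grown on TSA at 35 °C for 20 h and adjusted to ~5× 10^5 CFU/mL. Tubes were incubated at 35 °C for 24 h. MIC was the lowest concentration with no visible growth versus control. Biological replicates.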

Staphylococcus aureus [2] = assay: Antibacterial activity against Staphylococcus aureus DM4001R after 24 hrs by broth microdilution method; format: functional; procedure, shortened: as §1
Staphylococcus aureus [3] = assay: Antibacterial activity against methicillin-resistant Staphylococcus aureus DM 21455 after 24 hrs by broth microdilution method; format: functional; settings: DM 21455, 24 h; procedure, shortened: as §1
Bacillus cereus = assay: Antibacterial activity against Bacillus cereus ATCC 11778 after 24 hrs by broth microdilution method; format: functional; settings: ATCC 11778, 24 h
Procedure, shortened: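 MIC by CLSI broth microdilution in cation-adjusted Mueller–Hinton broth, tubes. Compounds in H2O or DMF, diluted in PBS to 1000 μg/mL stocks, then serial 2-fold dilutions (final DMF 2.5%). Inoculum ~5×10^5 CFU/mL from TSA plates grown 35 °C 20 h. Incubation 35 °C 24 h; MIC = no visible growth vs control. Biological replicates.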

Staphylococcus aureus [4] = assay: Antibacterial activity against methicillin-sensitive Staphylococcus aureus DM4583R after 24 hrs by broth microdilution method; format: functional; procedure, shortened: as §1
Staphylococcus aureus [5] = assay: Antibacterial activity against methicillin-sensitive Staphylococcus aureus DM4400R after 24 hrs by broth microdilution method; format: functional; procedure, shortened: as §1
Staphylococcus aureus [6] = assay: Antibacterial activity against methicillin-sensitive Staphylococcus aureus DM4299 after 24 hrs by broth microdilution method; format: functional; settings: DM4299, 24 h; procedure, shortened: as §1
Staphylococcus aureus [7] = assay: Antibacterial activity against methicillin-sensitive Staphylococcus aureus ATCC 29213 after 24 hrs by broth microdilution method; format: functional; settings: ATCC 29213, 24 h; procedure, shortened: as §1
Staphylococcus aureus [8] = assay: Antibacterial activity against methicillin-sensitive Staphylococcus aureus ATCC 6538 after 24 hrs by broth microdilution method; format: functional; settings: ATCC 6538, 24 h; procedure, shortened: as §1
Staphylococcus aureus [9] = assay: Antibacterial activity against methicillin-sensitive Staphylococcus aureus ATCC 29737 after 24 hrs by broth microdilution method; format: functional; settings: ATCC 29737, 24 h; procedure, shortened: as §1
Staphylococcus aureus [10] = assay: Antibacterial activity against methicillin-resistant Staphylococcus aureus DB6506 after 24 hrs by broth microdilution method; format: functional; settings: DB6506, 24 h; procedure, shortened: as §1
Staphylococcus aureus [11] = assay: Antibacterial activity against methicillin-resistant Staphylococcus aureus DB68004 after 24 hrs by broth microdilution method; format: functional; settings: DB68004, 24 h; procedure, shortened: as §1
Staphylococcus aureus [12] = assay: Antibacterial activity against methicillin-resistant Staphylococcus aureus DB57964 after 24 hrs by broth microdilution method; format: functional; settings: DB57964, 24 h; procedure, shortened: as §1
Staphylococcus aureus [13] = assay: Antibacterial activity against methicillin-resistant Staphylococcus aureus ATCC 43300 after 24 hrs by broth microdilution method; format: functional; settings: ATCC 43300, 24 h; procedure, shortened: as §1
Staphylococcus aureus [14] = assay: Antibacterial activity against methicillin-resistant Staphylococcus aureus ATCC 700699 after 24 hrs by broth microdilution method; format: functional; settings: ATCC 700699, 24 h; procedure, shortened: as §1
Staphylococcus aureus [15] = assay: Antibacterial activity against methicillin-resistant Staphylococcus aureus BAA-38 after 24 hrs by broth microdilution method; format: functional; settings: BAA-38, 24 h; procedure, shortened: as §1
Staphylococcus aureus [16] = assay: Induction of plasma membrane permeability in methicillin-resistant Staphylococcus aureus DM9808R assessed as increase in fluorescence intensity at 12.5 ug/ml measured every 1 sec for 50 mins by SYTOX green dye based fluorimetric assay; format: functional
Procedure, shortened: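 Exponential-phase MRSA DM9808R grown on TSA, washed twice and resuspended in PBS (10 mM, pH 7) to OD600 0.2. Cells were loaded with 0.3 μM SYTOX Green in the dark until fluorescence stabilized. Test samples were then added (final DMF 0.5%). Fluorescence at ex 504/em 523 nm was recorded every 1 s for 50 min. Biological replicates.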

Lipid bilayer = assay: Membrane permeabilization activity in DOPE/DOPG large unilamellar liposomes assessed as leakage of calcein at 1:4 to 1:8 compound to lipid ratio by fluorescence assay
[17] = Ratio of HC50 for New Zealand white rabbit RBC to MIC for methicillin-sensitive Staphylococcus aureus DM4583R
Procedure, shortened: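 HC50 measured on fresh New Zealand white rabbit RBCs, washed three times in PBS, at 4% v/v final. Cells were incubated with 2-fold serial dilutions (DMF final 0.5%) at 37 °C for 1 h, then centrifuged. Supernatant absorbance was read at 576 nm, with PBS as 0% and 2% Triton X-100 as 100% lysis. HC50 is the concentration lysing 50% of cells, divided by MIC from broth microdilution.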

Compound	MIC (Staphylococcus aureus [1])	MIC (Staphylococcus aureus [2])	MIC (Staphylococcus aureus [3])	MIC (Bacillus cereus)	MIC (Staphylococcus aureus [4]) [µg/mL]	MIC (Staphylococcus aureus [5]) [µg/mL]	MIC (Staphylococcus aureus [6]) [µg/mL]	MIC (Staphylococcus aureus [7]) [µg/mL]	MIC (Staphylococcus aureus [8]) [µg/mL]	MIC (Staphylococcus aureus [9]) [µg/mL]	MIC (Staphylococcus aureus [10]) [µg/mL]	MIC (Staphylococcus aureus [11]) [µg/mL]	MIC (Staphylococcus aureus [12]) [µg/mL]	MIC (Staphylococcus aureus [13]) [µg/mL]	MIC (Staphylococcus aureus [14]) [µg/mL]	MIC (Staphylococcus aureus [15]) [µg/mL]	Activity (Staphylococcus aureus [16])	Activity (Lipid bilayer) [%]	Ratio [17]
COc1ccc(-c2oc3c(CC=C(C)C)c(OCC(=O)N[C@@H](CCCNC(=N)N)C(=O)OC(C)(C)C)cc(O)c3c(=O)c2OCC(=O)N[C@@H](CCCNC(=N)N)C(=O)OC(C)(C)C)cc1	3.4 µM	3.4 µM	6.8 µM	3.4 µM															
CN[C@H](CC(C)C)C(=O)N[C@H]1C(=O)N[C@@H](CC(N)=O)C(=O)N[C@H]2C(=O)N[C@H]3C(=O)N[C@H](C(=O)N[C@H](C(=O)O)c4cc(O)cc(O)c4-c4cc3ccc4O)[C@H](O)c3ccc(c(Cl)c3)Oc3cc2cc(c3O[C@@H]2O[C@H](CO)[C@@H](O)[C@H](O)[C@H]2O[C@H]2C[C@](C)(N)[C@H](O)[C@H](C)O2)Oc2ccc(cc2Cl)[C@H]1O [VANCOMYCIN]	2.2 µM	1.1 µM	1.1 µM	1.1 µM	1.56 (≈ 1.08 µM)	0.78 (≈ 0.538 µM)	1.56 (≈ 1.08 µM)	1.56 (≈ 1.08 µM)	0.78 (≈ 0.538 µM)	0.78 (≈ 0.538 µM)	0.78 (≈ 0.538 µM)	1.56 (≈ 1.08 µM)	0.78 (≈ 0.538 µM)	0.78 (≈ 0.538 µM)	1.56 (≈ 1.08 µM)	1.56 (≈ 1.08 µM)			
CCN(CC)CCCCCCCCOc1cc(O)c2c(=O)c(OCCCCCCCCN(CC)CC)c(-c3ccc(OC)cc3)oc2c1CC=C(C)C	> 50 µg/mL	> 50 µg/mL	> 50 µg/mL	> 50 µg/mL															
CCN(CC)CCOc1cc(O)c2c(=O)c(OCCN(CC)CC)c(-c3ccc(OC)cc3)oc2c1CC=C(C)C	> 50 µg/mL	50 µg/mL	50 µg/mL	> 50 µg/mL															
CCN(CC)CCCCOc1cc(O)c2c(=O)c(OCCCCN(CC)CC)c(-c3ccc(OC)cc3)oc2c1CC=C(C)C	12.5 µg/mL	25 µg/mL	12.5 µg/mL	6.25 µg/mL															
COC(=O)[C@H](Cc1cnc[nH]1)NC(=O)COc1cc(O)c2c(=O)c(OCC(=O)N[C@@H](Cc3cnc[nH]3)C(=O)OC)c(-c3ccc(OC)cc3)oc2c1CC=C(C)C	> 63.5 µM	> 63.5 µM	> 63.5 µM	> 63.5 µM													inactive	< 5	
COc1ccc(-c2oc3c(CC=C(C)C)c(OCCBr)cc(O)c3c(=O)c2OCCBr)cc1	10 µM	5 µM	5 µM	5 µM															
CC(C)(C)c1cc(C(C)(C)C)c2[nH]c(C(C)(C)C)c(C[C@H](NC(=O)[C@@H](N)CCCNC(=N)N)C(=O)N[C@@H](CCCNC(=N)N)C(=O)NCCc3ccccc3)c2c1 [LTX-109]					4 (≈ 5.08 µM)	4 (≈ 5.08 µM)	4 (≈ 5.08 µM)	4 (≈ 5.08 µM)	4 (≈ 5.08 µM)	4 (≈ 5.08 µM)	4 (≈ 5.08 µM)	4 (≈ 5.08 µM)	4 (≈ 5.08 µM)	4 (≈ 5.08 µM)	4 (≈ 5.08 µM)	4 (≈ 5.08 µM)			44
COC(=O)[C@H](CCCCN)NC(=O)COc1cc(O)c2c(=O)c(OCC(=O)N[C@@H](CCCCN)C(=O)OC)c(-c3ccc(OC)cc3)oc2c1CC=C(C)C	32.5 µM	32.5 µM	32.5 µM	32.5 µM													Active	30	
COc1ccc(-c2oc3c(CC=C(C)C)c(OCCCCN(C)C)cc(O)c3c(=O)c2OCCCCN(C)C)cc1	12.5 µg/mL	25 µg/mL	12.5 µg/mL	25 µg/mL															
COC(=O)[C@H](CCCNC(=N)N)NC(=O)[C@H](CCCNC(=N)N)NC(=O)COc1cc(O)c2c(=O)c(OCC(=O)N[C@@H](CCCNC(=N)N)C(=O)N[C@@H](CCCNC(=N)N)C(=O)OC)c(-c3ccc(OC)cc3)oc2c1CC=C(C)C	5.5 µM	5.5 µM	11 µM	11 µM															
H-GIGKFLKKAKKFGKAFVKILKK-OH					16 to 64	16 to 64	16 to 64	16 to 64	16 to 64	16 to 64	16 to 64	16 to 64	16 to 64	16 to 64	16 to 64	16 to 64			2 to 8
COC(=O)[C@H](CCCNC(=N)N)NC(=O)COc1cc(O)c2c(=O)c(O)c(-c3ccc(OC)cc3)oc2c1CC=C(C)C	5.2 µM	5.2 µM	10.4 µM	10.4 µM															
N=C(N)NCCCCC(=O)Nc1cc(C(F)(F)F)cc(NC(=O)c2cc(C(=O)Nc3cc(C(F)(F)F)cc(NC(=O)CCCCNC(=N)N)c3O[C@@H]3CCNC3)ncn2)c1O[C@@H]1CCNC1 [BRILACIDIN]					1 (≈ 1.07 µM)	1 (≈ 1.07 µM)	1 (≈ 1.07 µM)	1 (≈ 1.07 µM)	1 (≈ 1.07 µM)	1 (≈ 1.07 µM)	1 (≈ 1.07 µM)	1 (≈ 1.07 µM)	1 (≈ 1.07 µM)	1 (≈ 1.07 µM)	1 (≈ 1.07 µM)	1 (≈ 1.07 µM)			558
CCN(CC)CCCCCCOc1cc(O)c2c(=O)c(OCCCCCCN(CC)CC)c(-c3ccc(OC)cc3)oc2c1CC=C(C)C	3.13 µg/mL	6.25 µg/mL	3.13 µg/mL	12.5 µg/mL															
COc1ccc(-c2oc3c(CC=C(C)C)c(O)cc(O)c3c(=O)c2O)cc1 [ICARITIN]	50 µg/mL	50 µg/mL	50 µg/mL	136 µM	50 (≈ 136 µM)	50 (≈ 136 µM)	50 (≈ 136 µM)	50 (≈ 136 µM)	50 (≈ 136 µM)	50 (≈ 136 µM)	50 (≈ 136 µM)	50 (≈ 136 µM)	50 (≈ 136 µM)	50 (≈ 136 µM)	50 (≈ 136 µM)	50 (≈ 136 µM)	inactive	< 5	> 8
